From ChEMBL document CHEMBL1143905, “Synthesis of barbiturate-based methionine aminopeptidase-1 inhibitors” (Bioorg Med Chem Lett, 2008) come the findings set out here.

A value given as a limit tells only on which side of the number the result lay.

This test can be described thus: Inhibition of Escherichia coli methionine aminopeptidase 1. In short, it runs like this:
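Coupled chromogenic assay at room temperature: 50 mM HEPES pH 7.5, 100 μM CoCl2, 400 μM Met-Pro-pNA substrate, 0.25–4.0 μM MetAP-1 enzyme, 10–25 μM proline aminopeptidase as coupling enzyme, varying inhibitor concentrations. pNA release read at 405 nm. Ki obtained by non-linear regression assuming a competitive steady-state model.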
The Ki is a measure of affinity in units of concentration, obtained from inhibition or displacement. Low values mean higher affinity, high ones lower affinity. For the compound `O=C1NC(=S)NC(=O)C1=Cc1ccc(C(=O)O)cc1`, the Ki was above 100 µM. As for `O=C1NC(=O)C(=Cc2cccc([N+](=O)[O-])c2)C(=O)N1`, the figure is 29 µM; as for `O=C1NC(=O)C(=Cc2ccc([N+](=O)[O-])cc2)C(=O)N1`, 105 µM; as for `CN1C(=O)C(=Cc2ccc(O)cc2)C(=O)N(C)C1=O`, above 100 µM. `CN(C)c1ccc(C=C2C(=O)NC(=O)NC2=O)cc1`: the Ki was found to be 13 µM. `O=C1NC(=O)C(=Cc2ccccc2)C(=O)N1`: the affinity corresponds to a Ki of 517 µM. Compared with the last compound, the Ki is about 40-fold higher.

The compound `COc1ccc(C=C2C(=O)NC(=S)NC2=O)cc1` gave a Ki of 87 µM. The result for `CN1C(=O)C(=Cc2ccc([N+](=O)[O-])cc2)C(=O)N(C)C1=O` reads above 100 µM; that for `O=C1NC(=O)C(=C/C=C/c2ccccc2)C(=O)N1`, 12 µM; that for `CN(C)c1ccc(C=C2C(=O)NC(=S)NC2=O)cc1`, above 100 µM. Turning to `O=C1NC(=S)NC(=O)C1=Cc1ccc([N+](=O)[O-])cc1`, the Ki is above 100 µM. The result for `O=C1NC(=S)NC(=O)C1=C/C=C/c1ccccc1` reads above 100 µM; that for `CN1C(=O)C(=Cc2ccc(N(C)C)cc2)C(=O)N(C)C1=O`, above 100 µM; that for `COc1ccc(C=C2C(=O)N(C)C(=O)N(C)C2=O)cc1`, above 100 µM. As for `CN1C(=O)C(=Cc2ccc(C(=O)O)cc2)C(=O)N(C)C1=O`, the figure is above 100 µM; as for `CN1C(=O)C(=Cc2ccccc2)C(=O)N(C)C1=O`, above 100 µM.

On to `O=C1NC(=S)NC(=O)C1=Cc1ccc(O)cc1`, for which the Ki is above 100 µM. Take `CN1C(=O)C(=C/C=C/c2ccccc2)C(=O)N(C)C1=O`: the Ki was above 100 µM. As for `O=C1NC(=O)C(=Cc2ccc(O)cc2)C(=O)N1`, the figure is 4 µM. As for `O=C1NC(=S)NC(=O)C1=Cc1ccc(F)cc1`, the figure is above 100 µM; as for `CN1C(=O)C(=C/C=C/c2ccc(N(C)C)cc2)C(=O)N(C)C1=O`, above 100 µM. As for `CN(C)c1ccc(/C=C/C=C2C(=O)NC(=S)NC2=O)cc1`, the figure is 17 µM. Take `O=C1NC(=S)NC(=O)C1=Cc1ccccc1`: the Ki was above 100 µM. The result for `CN1C(=O)C(=Cc2cccc([N+](=O)[O-])c2)C(=O)N(C)C1=O` reads above 100 µM; that for `O=C1NC(=O)C(=Cc2ccc(F)cc2)C(=O)N1`, 89 µM. Turning to `CN(C)c1ccc(/C=C/C=C2C(=O)NC(=O)NC2=O)cc1`, the Ki amounted to 0.05 µM. As for `O=C1NC(=S)NC(=O)C1=Cc1cccc([N+](=O)[O-])c1`, the figure is above 100 µM; as for `COc1ccc(C=C2C(=O)NC(=O)NC2=O)cc1`, 25 µM; as for `CN1C(=O)C(=Cc2ccc(F)cc2)C(=O)N(C)C1=O`, above 100 µM. `O=C1NC(=O)C(=Cc2ccc(C(=O)O)cc2)C(=O)N1` returned a Ki of 335 µM.
